These results are taken from article PMC3781598 (Pharmaceutical research, 2013).

In one data set the test system is genetic toxicity. Description: Ames test. It counts as cell-based. The note with it: compound concentrations 5-100 μM.
Data set [1] addresses T1, human CYP2A6 (Homo sapiens, UniProt P11509).
T1 sequence (P11509 with tags, fused parts or gaps limits assumed): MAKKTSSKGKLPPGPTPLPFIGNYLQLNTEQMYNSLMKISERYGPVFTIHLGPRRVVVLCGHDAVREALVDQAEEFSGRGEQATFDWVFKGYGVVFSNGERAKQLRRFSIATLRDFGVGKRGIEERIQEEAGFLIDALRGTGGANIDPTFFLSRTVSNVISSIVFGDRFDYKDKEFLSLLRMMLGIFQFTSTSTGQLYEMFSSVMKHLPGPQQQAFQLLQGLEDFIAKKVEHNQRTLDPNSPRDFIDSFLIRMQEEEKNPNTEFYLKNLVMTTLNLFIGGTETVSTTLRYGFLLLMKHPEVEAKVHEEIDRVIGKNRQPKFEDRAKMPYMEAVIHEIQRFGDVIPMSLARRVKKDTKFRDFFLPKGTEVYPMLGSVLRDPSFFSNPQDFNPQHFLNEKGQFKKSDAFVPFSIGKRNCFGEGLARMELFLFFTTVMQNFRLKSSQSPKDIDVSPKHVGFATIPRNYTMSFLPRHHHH
The data set is described as follows: Spectral ligand binding assay. The settings on record: for Kd 2A6: spectral titration, ≥ = minimal Kd value.

Data set [2] has as its target T1, human CYP2A6. The data set is described as follows: Coumarin metabolism assay.
The target of the next data set is T2, CYP1A2 (Homo sapiens, UniProt P05177).
T2 sequence (P05177 2-516 limits assumed): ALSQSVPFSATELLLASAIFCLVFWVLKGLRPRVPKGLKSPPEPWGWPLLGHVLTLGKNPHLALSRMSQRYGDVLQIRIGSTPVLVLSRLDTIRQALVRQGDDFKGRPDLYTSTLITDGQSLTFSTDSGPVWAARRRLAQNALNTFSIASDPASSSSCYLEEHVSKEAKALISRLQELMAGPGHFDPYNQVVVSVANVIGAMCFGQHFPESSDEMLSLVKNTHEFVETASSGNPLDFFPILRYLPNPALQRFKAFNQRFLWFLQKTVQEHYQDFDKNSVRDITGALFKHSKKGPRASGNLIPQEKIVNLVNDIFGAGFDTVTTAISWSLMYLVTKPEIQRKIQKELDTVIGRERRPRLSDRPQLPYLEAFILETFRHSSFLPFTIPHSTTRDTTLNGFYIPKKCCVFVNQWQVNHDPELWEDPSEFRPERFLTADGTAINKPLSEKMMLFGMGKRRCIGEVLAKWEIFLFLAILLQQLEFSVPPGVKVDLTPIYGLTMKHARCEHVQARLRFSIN
Description: Metabolic stability phenotyping with recombinantly expressed CYPs. The settings on record: for half-life at 1 μM: human, recombinant CYP1A2, pH 7.4. Format: in vitro ADME. The method in brief:
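Each recombinant human CYP at 100 pmol/ml with 1 μM test compound in potassium phosphate pH 7.4, 3.33 mM MgCl2. Prewarmed 10 min at 37 °C, then started with NADPH regenerating system; no-NADPH buffer controls. Aliquots at 0–45 min quenched in methanol with buspirone internal standard. MS peak-area ratios gave ln(ratio)-vs-time slope, converted to T1/2. Duplicates.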

Another data set has as its system CYP2A6 / CYP2A13. Description: Coumarin metabolism assay. The note with it: human, pH 7.4, probe coumarin (7-hydroxylation), Selectivity Ki (2A6)/ Ki (2A13), ratio of the CYP2A6 value to the CYP2A13 value.
The next data set deals with T3, human CYP2A13 (Homo sapiens, UniProt Q16696).
T3 sequence (Q16696 with tags, fused parts or gaps limits assumed): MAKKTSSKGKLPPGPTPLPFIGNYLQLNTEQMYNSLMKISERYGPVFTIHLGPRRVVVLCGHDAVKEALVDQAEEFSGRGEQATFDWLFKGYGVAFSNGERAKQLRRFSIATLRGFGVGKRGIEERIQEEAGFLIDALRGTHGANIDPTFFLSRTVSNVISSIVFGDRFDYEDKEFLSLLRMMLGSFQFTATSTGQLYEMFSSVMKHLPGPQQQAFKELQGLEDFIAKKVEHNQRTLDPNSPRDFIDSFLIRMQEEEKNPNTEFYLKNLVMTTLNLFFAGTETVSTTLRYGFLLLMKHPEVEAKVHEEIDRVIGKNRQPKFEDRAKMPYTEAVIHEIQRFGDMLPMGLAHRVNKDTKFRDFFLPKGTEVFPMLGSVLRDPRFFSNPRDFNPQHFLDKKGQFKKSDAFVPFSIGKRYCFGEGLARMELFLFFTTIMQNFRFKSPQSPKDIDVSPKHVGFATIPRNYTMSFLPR
Description: Coumarin metabolism assay.

The nature of data set [3]: Aqueous solubility, shake-flask incubation method. Format: physicochemical. The settings on record: phosphate-buffered saline, pH 7.4, aqueous buffer, thermodynamic from solid. The method in brief: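 Shake-flask equilibration of test compound in phosphate-buffered saline, pH 7.4, for 24 h at room temperature.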
Data set [4] in a line: Metabolic stability in knockout mouse lung microsomes. It counts as in vitro ADME. The method in brief: (§1)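 Microsomes from B6 Cyp2a(4/5)bgs-null (CYP2A/CYP2B knockout) or side-by-side wild-type mouse lung and liver, at 0.1 mg protein/ml. Buffer was 50 mM potassium phosphate pH 7.4, 3 mM MgCl2, 1 mM EDTA. […] Parent loss by LC/MS/MS. Single-exponential kel converted to T1/2; CLint = kel × volume/mg protein.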

Data set [5] can be described thus: Metabolic stability in wild type mouse liver microsomes. The note with it: pH 7.4. It counts as in vitro ADME. Summed up:
as §1
In general terms: Liver microsomes are vesicles of endoplasmic reticulum, rich in cytochrome P450 enzymes.

A short description of data set [6]: Metabolic stability in wild type mouse lung microsomes. It counts as in vitro ADME. The note with it: pH 7.4. The method in brief: as §1
A short description of data set [7]: Metabolic stability in knockout mouse liver microsomes. It counts as in vitro ADME. Summed up:
as §1

Setting [8] is: B6 Cyp2a(4/5)bgs-Null, mouse, lung microsomes from knockout mice, pH 7.4.
The mark [9] stands for this setting: B6 Cyp2a(4/5)bgs-Null, mouse, liver microsomes from knockout mice, pH 7.4.

≈ marks a conversion by molar mass, not a printed value. Entries after “also recorded” stand apart in the source; their conditions may differ.

Take `Clc1ccccc1CN1CCOCC1` [Compound 3, 4-(2-chlorobenzyl)morpholine]: in the data set with genetic toxicity, the Ames test revertants entry is on record as “few or no revertants”. Also, the “Kd 2A6” value on human CYP2A6 [1] was “No ^** Spectral Shift”. In addition, the Ki (in general, the dissociation constant of the complex between target and ligand, obtained from inhibition or displacement) on human CYP2A6 [2] is not below 1000 µM; at human CYP2A13, 39.7 ± 4.3 µM. Further, the half-life (usually how long it takes for the measured level to halve) at 1 μM on CYP1A2 stood at 38.6 h. In addition, the “Average T1/2 CYP1A2” value at CYP1A2 (recombinant enzyme 100 pmol/ml, 1 μM compound) is on record as “essentially no loss”. Further, in the data set with CYP2A6 / CYP2A13, the selectivity ratio at 10 min is not below 25. The solubility (as a rule, the dissolved amount per volume that the medium holds) at 24 h in data set [3] was 180 µM (≈ 38.1 µg/mL).
For the molecule `Fc1cccc(Cl)c1CN1CCOCC1` [Compound 7, 4-(2-chloro-6-fluorobenzyl)morpholine], the Ames test revertants result with genetic toxicity was “few or no revertants”. Moreover, the “spectral shift with 2A6” value at human CYP2A6 [1] (follow-up titration of HTS hit, Figure 1D) is “no spectral shift”. The “Kd 2A6” value on human CYP2A6 [1] is recorded as “did not cause a spectral shift; also recorded: No ^** Spectral Shift”. For the same molecule, in data set [4] (0.1 mg/ml protein), the “increase in metabolic stability, transgenic vs wild type lung microsomes” value was determined as 5 fold. For the same molecule, the half-life at 1 μM in data set [4] (setting [8]) worked out at 11.2 h; in [5] it was 1.22 h; on CYP1A2, 20.2 h; in [6], 2.07 h; in data set [7] (setting [9]) it was 2.12 h. In addition, the intrinsic metabolic clearance (microsomal CLint) (commonly a measure of how fast metabolising enzymes remove a compound, apart from limits set by blood flow) at 1 μM in [4] (setting [8]) is 10.4 µL/min/mg; in data set [5] it was 95.3 µL/min/mg; in data set [6] it was 55.7 µL/min/mg; in data set [7] (setting [9]) it was 54.8 µL/min/mg. Besides, the Ki on human CYP2A6 [2] stood at 287 µM; at human CYP2A13 it was 38.1 µM. Besides, the selectivity ratio at 10 min with CYP2A6 / CYP2A13 is 7.5. For the same molecule, in data set [7] (0.1 mg/ml protein), the “increase in metabolic stability, transgenic vs wild type liver microsomes” value was found to be 1.7 fold. This molecule came in with a solubility at 24 h in data set [3] of 184 µM (≈ 42.3 µg/mL).
